Data set [1] relates to Proteus mirabilis. As to the kind of experiment: Antimicrobial activity against Proteus mirabilis ATCC 14153 measured after 18 hrs using solid lipid nanoparticle formulation by broth microdilution method. It counts as functional. The conditions noted are these: ATCC 14153, 18 h. The method, boiled down: (§1)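 Broth microdilution in 96-well plates. Compound stock 10 mg/ml in DMSO, two-fold serial dilutions from final 1024 to 0.5 µg/ml in water plus double-strength nutrient broth. Inoculum from direct colony suspension in saline adjusted to 0.5 McFarland, final 5 × 10⁵ CFU per well, used within 15 min. Positive and negative control rows.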
On the technique in general: In broth dilution the organism is exposed to a series of concentrations in liquid medium.

Data set [2] concerns Acinetobacter baumannii. As to the kind of experiment: Antimicrobial activity against clinical isolate of Acinetobacter baumannii measured after 18 hrs using solid lipid nanoparticle formulation by broth microdilution method. It counts as functional. A digest of the protocol: as §1
Data set [3] concerns Staphylococcus aureus. The experiment in a line: Antimicrobial activity against Staphylococcus aureus ATCC 29213 measured after 18 hrs by broth microdilution method. It counts as functional. The conditions noted are these: ATCC 29213, 18 h. The method, boiled down: as §1
In data set [4] the test system is Candida albicans. The experiment in a line: Antimicrobial activity against Candida albicans ATCC 10231 measured after 18 hrs using solid lipid nanoparticle formulation by broth microdilution method. The conditions noted are these: ATCC 10231, 18 h. It counts as functional. A digest of the protocol:
as §1

For data set [5], the system named is Pseudomonas aeruginosa. The experiment in a line: Antimicrobial activity against Pseudomonas aeruginosa ATCC 27853 measured after 18 hrs using solid lipid nanoparticle formulation by broth microdilution method. It counts as functional. The conditions noted are these: ATCC 27853, 18 h. A digest of the protocol: as §1
The test system of data set [6] is Klebsiella pneumoniae. The experiment in a line: Antimicrobial activity against Klebsiella pneumoniae ATCC 700603 measured after 18 hrs by broth microdilution method. The conditions noted are these: Klebsiella pneumoniae, 700603, 18 h. It counts as functional. The method, boiled down:
as §1

Data set [7] concerns Acinetobacter baumannii. The experiment in a line: Antimicrobial activity against clinical isolate of Acinetobacter baumannii measured after 18 hrs by broth microdilution method. It counts as functional. The method, boiled down: as §1
The test system of data set [8] is Klebsiella pneumoniae. The experiment in a line: Antimicrobial activity against Klebsiella pneumoniae ATCC 700603 measured after 18 hrs using solid lipid nanoparticle formulation by broth microdilution method. It counts as functional. The conditions noted are these: Klebsiella pneumoniae, 700603, 18 h. A digest of the protocol: as §1
Data set [9] is described as follows: Permeability of the compound in simulated dialysis membrane at pH 6.8 measured within 6 hrs by Franz diffusion cell-based spectrophotometric method. The format is ADME, cell membranes. The following applies: artificial membrane, pH 6.8, 6 h. The method, boiled down: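 Franz cell with dialysis membrane. 1 ml of SLN formula or compound suspension in the donor chamber; receptor holds phosphate buffer pH 6.8 at 37 °C, magnetically stirred. Receptor sampled with replacement over 6 h; concentration by UV absorbance against a calibration curve.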

Data set [10] in a line: Dissolution of the compound in phosphate buffer at pH 6.8 measured over 12 hrs using solid lipid nanoparticle formulation by dialysis bag diffusion method. It counts as physicochemical. The following applies: artificial membrane, pH 6.8, 12 h. A digest of the protocol: (§2)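 SLNs made by hot emulsification-ultrasonication with Compritol as lipid and 3% Pluronic F68 aqueous phase. Homogenized at 10,000 rpm and 75 °C for 15 min, then probe-sonicated 10 min.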

Data set [11] deals with Escherichia coli. The experiment in a line: Antimicrobial activity against Escherichia coli ATCC 25922 measured after 18 hrs using solid lipid nanoparticle formulation by broth microdilution method. The format is functional. The conditions noted are these: ATCC 25922, 18 h. A digest of the protocol: as §1
Data set [12] concerns Pseudomonas aeruginosa. As to the kind of experiment: Antimicrobial activity against Pseudomonas aeruginosa ATCC 27853 measured after 18 hrs by broth microdilution method. The conditions noted are these: ATCC 27853, 18 h. It counts as functional. A digest of the protocol: as §1
Data set [13] deals with Candida albicans. The experiment in a line: Antimicrobial activity against Candida albicans ATCC 10231 at 380 ug by Kirby-Bauer disk diffusion test. It counts as functional, organism-based. A digest of the protocol:
(§3)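 Modified Kirby-Bauer disc diffusion on Muller-Hinton agar. Inhibition-zone diameter, disc diameter included, measured with a ruler from under the plate and recorded in mm.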
On the technique in general: A growth-free zone around the sample is the usual read-out of agar diffusion tests.

The nature of data set [14]: Permeability of the compound in simulated dialysis membrane at pH 6.8 measured within 6 hrs using solid lipid nanoparticle formulation by Franz diffusion cell-based spectrophotometric method. The format is ADME, cell membranes. The following applies: artificial membrane, pH 6.8, 6 h. A digest of the protocol:
as §2

Data set [15] has as its system Proteus mirabilis. The experiment in a line: Antimicrobial activity against Proteus mirabilis ATCC 14153 measured after 18 hrs by broth microdilution method. The format is functional. The conditions noted are these: ATCC 14153, 18 h. A digest of the protocol:
as §1

In data set [16] the test system is Escherichia coli. As to the kind of experiment: Antimicrobial activity against Escherichia coli ATCC 25922 measured after 18 hrs by broth microdilution method. It counts as functional. The conditions noted are these: ATCC 25922, 18 h. The method, boiled down:
as §1

Data set [17] relates to Staphylococcus aureus. The experiment in a line: Antimicrobial activity against Staphylococcus aureus ATCC 29213 assessed as diameter of inhibition zone at 380 ug by Kirby-Bauer disk diffusion test. It counts as functional. A digest of the protocol: as §3
In data set [18] the test system is Candida albicans. The experiment in a line: Antimicrobial activity against Candida albicans ATCC 10231 measured after 18 hrs by broth microdilution method. The format is functional. The following applies: ATCC 10231, 18 h. The method, boiled down:
as §1

Data set [19] in a line: Dissolution of the compound in phosphate buffer at pH 6.8 measured within 2 hrs by dialysis bag diffusion method. The format is physicochemical. The following applies: artificial membrane, pH 6.8, 2 h. The method, boiled down: (§4)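 Formula or compound suspension (3 ml) in 12 kDa MWCO dialysis bags, in 500 ml enzyme-free phosphate buffer pH 6.8, 37 °C, 50 rpm. 5 ml samples taken with replacement over 12 h. Cumulative % release determined by UV absorbance against a calibration curve.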

In data set [20] the test system is Staphylococcus aureus. As to the kind of experiment: Antimicrobial activity against Staphylococcus aureus ATCC 29213 measured after 18 hrs using solid lipid nanoparticle formulation by broth microdilution method. It counts as functional. The following applies: ATCC 29213, 18 h. The method, boiled down:
as §1

A short description of data set [21]: Dissolution of the compound in phosphate buffer at pH 6.8 measured after 2 hrs by dialysis bag diffusion method. The following applies: artificial membrane, pH 6.8, 2 h. It counts as physicochemical. A digest of the protocol:
as §4

In brackets after ≈: the same amount, converted by molar mass. Activity calls are given as the source filed them. The calls are words filed in the database; no cut-off is given here.

Consider 3 compounds from ChEMBL document CHEMBL4480414, “Design and total synthesis of (-)-codonopsinine, (-)-codonopsine and codonopsinine analogues by O-(2-oxopyrrolidin-5-yl)trichloroacetimidate as amidoalkylating agent with improved antimicrobial activity via solid lipid nanoparticle formulations” (Bioorg Med Chem, 2019).

In the case of `COCc1ccc([C@@H]2[C@@H](O)[C@H](O)[C@@H](C)N2C)cc1`, the MIC was 8 µg/mL (≈ 31.8 µM) with Proteus mirabilis [1]; above 1020 µg/mL with Acinetobacter baumannii [2]; 2 µg/mL (≈ 7.96 µM) against Staphylococcus aureus [3]; above 1020 µg/mL in the data set on Candida albicans [4]; above 1020 µg/mL in the data set with Pseudomonas aeruginosa [5]; 256 µg/mL (≈ 1020 µM) in the data set on Klebsiella pneumoniae [6]. Also, the minimal inhibitory concentration (MIC) against Acinetobacter baumannii [7] is above 1020 µg/mL; with Klebsiella pneumoniae [8], 512 µg/mL (≈ 2040 µM); against Escherichia coli [11], 8 µg/mL (≈ 31.8 µM); with Pseudomonas aeruginosa [12], above 1020 µg/mL; against Proteus mirabilis [15], 16 µg/mL (≈ 63.7 µM); with Escherichia coli [16], 8 µg/mL (≈ 31.8 µM). The MIC was above 1020 µg/mL against Candida albicans [18] and 2 µg/mL (≈ 7.96 µM) against Staphylococcus aureus [20]. Besides, the figures for the permeability in data set [9] and in data set [14] were 62.7% and 100%, respectively. The Activity in data set [10] came out at 92.1%; in data set [19], 91.8%. The outcome in the data set with Candida albicans [13] was inactive. In the data set with Staphylococcus aureus [17], the “growth inhibition (GI)” value is “Active”.

In the case of `COc1ccc([C@@H]2[C@@H](O)[C@H](O)[C@@H](C)N2C)c(F)c1`, the MIC in the data set with Proteus mirabilis [1] is above 1020 µg/mL; against Acinetobacter baumannii [2], 512 µg/mL (≈ 2010 µM); against Staphylococcus aureus [3], at most 0.5 µg/mL; against Candida albicans [4], above 1020 µg/mL; in the data set on Pseudomonas aeruginosa [5] it was above 1020 µg/mL; against Klebsiella pneumoniae [6] it was above 1020 µg/mL. The MIC against Acinetobacter baumannii [7] is 512 µg/mL (≈ 2010 µM); against Klebsiella pneumoniae [8], 1020 µg/mL (≈ 4010 µM); against Escherichia coli [11], 16 µg/mL (≈ 62.7 µM); against Pseudomonas aeruginosa [12], above 1020 µg/mL; in the data set with Proteus mirabilis [15], above 1020 µg/mL; in the data set with Escherichia coli [16], 4 µg/mL (≈ 15.7 µM). The MIC is above 1020 µg/mL against Candida albicans [18] and at most 0.5 µg/mL in the data set on Staphylococcus aureus [20]. Also, the figures for the permeability in data set [9] and in data set [14] were 59.1% and 100%, respectively. For the same compound, the results for the Activity in data set [10] and in data set [19] were 90.2% and 96.7%, respectively. The outcome with Candida albicans [13] was inactive. Moreover, the zone of inhibition at 380 µg/disc with Staphylococcus aureus [17] (read-out: DIZ) was found to be 30 mm.

With `COc1cc([C@@H]2[C@@H](O)[C@H](O)[C@@H](C)N2C)c(F)c(C)c1OC`, the MIC in the data set with Proteus mirabilis [1] is 128 µg/mL (≈ 428 µM); against Acinetobacter baumannii [2] it was 256 µg/mL (≈ 855 µM); in the data set with Staphylococcus aureus [3], 4 µg/mL (≈ 13.4 µM); against Candida albicans [4], above 1020 µg/mL; in the data set with Pseudomonas aeruginosa [5], above 1020 µg/mL; against Klebsiella pneumoniae [6], 512 µg/mL (≈ 1710 µM). The MIC in the data set with Acinetobacter baumannii [7] was 512 µg/mL (≈ 1710 µM); against Klebsiella pneumoniae [8], above 1020 µg/mL; in the data set with Escherichia coli [11], 16 µg/mL (≈ 53.5 µM); with Pseudomonas aeruginosa [12], 1020 µg/mL (≈ 3420 µM); with Proteus mirabilis [15], 1020 µg/mL (≈ 3420 µM); with Escherichia coli [16] it was 64 µg/mL (≈ 214 µM). Moreover, the figures for the minimum inhibitory concentration (MIC) in the data set with Candida albicans [18] and against Staphylococcus aureus [20] were above 1020 µg/mL and 4 µg/mL (≈ 13.4 µM), respectively. Further, the Activity in data set [21] is reported as 78.2%; in data set [10] it was 92.2%. Moreover, the permeability in data set [9] is recorded as 72.9%; in data set [14] it was 100%. The outcome with Candida albicans [13] was inactive. Besides, the “growth inhibition (GI)” value in the data set on Staphylococcus aureus [17] is “Active”.

In general, MIC refers to the lowest concentration found to suppress growth.
